Results published in ChEMBL document CHEMBL1135734, “Side-chain lactam-bridge conformational constraints differentiate the activities of salmon and human calcitonins and reveal a new design concept for potent calcitonin analogues” (J Med Chem, 2002).
Positions of bridges follow the written chain, without caps; N, C: chain ends. Non-standard residues stand in square brackets, D forms with d. Residues, ends and D or L forms follow the SMILES beside them. Nle = CCCC[C@H](N)C(=O)O; Orn = NCCC[C@H](N)C(=O)O

Columns and labels:
Calcitonin receptor [1] = biological target: T1, Calcitonin receptor (Homo sapiens, UniProt P30988); experiment: Inhibition of [125I]-salmon calcitonin (sCT) binding to human calcitonin receptor I1 expressed in HEK293 cells; type: cell-based; details: hek293
T1 sequence (P30988 whole entry): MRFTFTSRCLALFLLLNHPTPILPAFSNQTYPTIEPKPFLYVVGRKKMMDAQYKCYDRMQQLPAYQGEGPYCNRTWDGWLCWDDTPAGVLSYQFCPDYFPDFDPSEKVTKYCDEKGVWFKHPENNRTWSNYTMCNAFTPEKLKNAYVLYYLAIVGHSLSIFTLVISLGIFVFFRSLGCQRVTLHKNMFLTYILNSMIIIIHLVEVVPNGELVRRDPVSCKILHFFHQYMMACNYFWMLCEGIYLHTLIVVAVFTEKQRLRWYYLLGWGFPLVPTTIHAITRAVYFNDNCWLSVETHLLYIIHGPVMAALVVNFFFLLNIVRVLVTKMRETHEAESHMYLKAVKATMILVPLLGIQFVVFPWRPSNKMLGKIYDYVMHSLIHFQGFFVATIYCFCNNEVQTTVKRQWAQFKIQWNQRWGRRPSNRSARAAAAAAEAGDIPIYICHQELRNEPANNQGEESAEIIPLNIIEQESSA

Calcitonin receptor [2] = biological target: T2, Calcitonin receptor (Rattus norvegicus, UniProt P32214); experiment: Displacement of [125I]-salmon calcitonin (sCT) from calcitonin receptor of rat brain
T2 sequence (P32214 whole entry): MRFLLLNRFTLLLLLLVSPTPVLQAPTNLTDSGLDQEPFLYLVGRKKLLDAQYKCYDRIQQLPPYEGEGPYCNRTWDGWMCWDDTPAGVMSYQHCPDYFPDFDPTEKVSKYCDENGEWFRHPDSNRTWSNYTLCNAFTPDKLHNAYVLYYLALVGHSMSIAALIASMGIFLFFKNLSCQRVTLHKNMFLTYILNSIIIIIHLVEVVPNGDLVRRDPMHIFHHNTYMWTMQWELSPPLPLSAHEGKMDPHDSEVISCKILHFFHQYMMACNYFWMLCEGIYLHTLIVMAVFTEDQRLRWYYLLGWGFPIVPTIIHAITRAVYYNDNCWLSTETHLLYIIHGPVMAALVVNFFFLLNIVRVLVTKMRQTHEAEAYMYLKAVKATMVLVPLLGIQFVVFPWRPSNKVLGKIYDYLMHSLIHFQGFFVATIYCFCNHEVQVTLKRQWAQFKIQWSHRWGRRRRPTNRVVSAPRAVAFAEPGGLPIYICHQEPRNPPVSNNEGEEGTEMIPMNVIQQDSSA
Procedure, shortened: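 Male Sprague–Dawley rat (250–350 g) brain membranes (~0.63 mg protein/tube) were shaken on ice for 30 min with 10 pM final [125I-Tyr22]sCT and competitor in 50 mM Tris-HCl pH 7.4 with 34 μM bacitracin. Tubes were centrifuged and the pellets washed, SDS-solubilized and scintillation counted. Nonspecific binding was taken with 1 μM sCT. IC50 came from probit analysis, and relative affinity set sCT = 100%.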

Ki (Calcitonin receptor [1]) [nM]	IC50 (Calcitonin receptor [2]) [nM]	SMILES
1230	1910	CC[C@H](C)[C@H](NC(=O)[C@H](C)NC(=O)[C@@H](NC(=O)[C@H](CCC(N)=O)NC(=O)[C@@H]1CCCN1C(=O)[C@H](Cc1ccccc1)NC(=O)[C@@H](NC(=O)[C@H](Cc1cnc[nH]1)NC(=O)[C@H](Cc1ccccc1)NC(=O)[C@@H]1CCCN1C(=O)[C@H](CC(N)=O)NC(=O)[C@H](Cc1ccccc1)NC(=O)[C@H](CC(=O)O)NC(=O)[C@H](CCC(N)=O)NC(=O)[C@@H](NC(=O)[C@H](Cc1ccc(O)cc1)NC(=O)[C@@H](NC(=O)CNC(=O)[C@H](CC(C)C)NC(=O)[C@H](CCSC)NC(=O)[C@@H]1CSSC[C@H](N)C(=O)NCC(=O)N[C@@H](CC(N)=O)C(=O)N[C@@H](CC(C)C)C(=O)N[C@@H](CO)C(=O)N[C@@H]([C@@H](C)O)C(=O)N1)[C@@H](C)O)[C@@H](C)O)[C@@H](C)O)[C@@H](C)O)C(=O)NCC(=O)N[C@H](C(=O)NCC(=O)N[C@@H](C)C(=O)N1CCC[C@H]1C(N)=O)C(C)C (H-CGNLSTCMLGTYTQDFNPFHTFPQTAIGVGAP-NH2; disulfide 1-7)
0.069	0.249	CC(C)C[C@H](NC(=O)[C@H](CCCCN)NC(=O)CNC(=O)[C@H](CC(C)C)NC(=O)[C@@H](NC(=O)[C@H](CS)NC(=O)[C@@H](NC(=O)[C@H](CO)NC(=O)[C@H](CC(C)C)NC(=O)[C@H](CC(N)=O)NC(=O)[C@H](CO)NC(=O)[C@@H](N)CS)[C@@H](C)O)C(C)C)C(=O)N[C@@H](CO)C(=O)N[C@@H](CCC(N)=O)C(=O)N[C@@H](CCC(=O)O)C(=O)N[C@@H](CC(C)C)C(=O)N[C@H]1CC(=O)NCCC[C@@H](C(=O)N[C@@H](Cc2ccc(O)cc2)C(=O)N2CCC[C@H]2C(=O)N[C@@H](CCCN=C(N)N)C(=O)N[C@H](C(=O)N[C@@H](CC(N)=O)C(=O)N[C@H](C(=O)NCC(=O)N[C@@H](CO)C(=O)NCC(=O)N[C@H](C(=O)N2CCC[C@H]2C(N)=O)[C@@H](C)O)[C@@H](C)O)[C@@H](C)O)NC(=O)[C@H](Cc2c[nH]cn2)NC(=O)[C@H](CC(C)C)NC(=O)[C@H](CCCCN)NC1=O (H-CSNLSTCVLGKLSQELDKLH[Orn]YPRTNTGSGTP-NH2; lactam 17-21)
0.023	0.326	CC(C)C[C@H](NC(=O)[C@H](CCCCN)NC(=O)CNC(=O)[C@H](CC(C)C)NC(=O)[C@@H](NC(=O)[C@H](CS)NC(=O)[C@@H](NC(=O)[C@H](CO)NC(=O)[C@H](CC(C)C)NC(=O)[C@H](CC(N)=O)NC(=O)[C@H](CO)NC(=O)[C@@H](N)CS)[C@@H](C)O)C(C)C)C(=O)N[C@@H](CO)C(=O)N[C@@H](CCC(N)=O)C(=O)N[C@@H](CCC(=O)O)C(=O)N[C@@H](CC(C)C)C(=O)N[C@H]1CC(=O)NCCC[C@@H](C(=O)N[C@@H](Cc2ccc(O)cc2)C(=O)N2CCC[C@H]2C(=O)N[C@@H](CCCN=C(N)N)C(=O)N[C@H](C(=O)N[C@@H](CC(N)=O)C(=O)N[C@H](C(=O)NCC(=O)N[C@@H](CO)C(=O)NCC(=O)N[C@H](C(=O)N2CCC[C@H]2C(N)=O)[C@@H](C)O)[C@@H](C)O)[C@@H](C)O)NC(=O)[C@H](CCC(N)=O)NC(=O)[C@H](CC(C)C)NC(=O)[C@H](CCCCN)NC1=O
2570	> 5000	CC[C@H](C)[C@H](NC(=O)[C@H](C)NC(=O)[C@@H](NC(=O)[C@H](CCC(N)=O)NC(=O)[C@@H]1CCCN1C(=O)[C@H](Cc1ccccc1)NC(=O)[C@@H](NC(=O)[C@H](Cc1c[nH]cn1)NC(=O)[C@H](CCCCN)NC(=O)[C@@H]1CCCN1C(=O)[C@H](CC(N)=O)NC(=O)[C@H](Cc1ccccc1)NC(=O)[C@H](CC(=O)O)NC(=O)[C@H](CCC(N)=O)NC(=O)[C@@H](NC(=O)[C@H](Cc1ccc(O)cc1)NC(=O)[C@@H](NC(=O)CNC(=O)[C@H](CC(C)C)NC(=O)[C@H](CCSC)NC(=O)[C@@H]1CSSC[C@H](N)C(=O)NCC(=O)N[C@@H](CC(N)=O)C(=O)N[C@@H](CC(C)C)C(=O)N[C@@H](CO)C(=O)N[C@@H]([C@@H](C)O)C(=O)N1)[C@@H](C)O)[C@@H](C)O)[C@@H](C)O)[C@@H](C)O)C(=O)NCC(=O)N[C@H](C(=O)NCC(=O)N[C@@H](C)C(=O)N1CCC[C@H]1C(N)=O)C(C)C (H-CGNLSTCMLGTYTQDFNPKHTFPQTAIGVGAP-NH2; disulfide 1-7)
0.56	5.39	CCCC[C@H](NC(=O)[C@H](CS)NC(=O)[C@@H](NC(=O)[C@H](CO)NC(=O)[C@H](CC(C)C)NC(=O)[C@H](CC(N)=O)NC(=O)CNC(=O)[C@@H](N)CS)[C@@H](C)O)C(=O)N[C@@H](CC(C)C)C(=O)NCC(=O)N[C@H](C(=O)N[C@@H](Cc1ccccc1)C(=O)N[C@H](C(=O)N[C@@H](CCC(N)=O)C(=O)N[C@@H](CC(=O)O)C(=O)N[C@@H](Cc1ccccc1)C(=O)N[C@H]1CC(=O)NCCC[C@@H](C(=O)N[C@@H](Cc2ccc(O)cc2)C(=O)N2CCC[C@H]2C(=O)N[C@@H](CCC(N)=O)C(=O)N[C@H](C(=O)N[C@@H](C)C(=O)N[C@H](C(=O)NCC(=O)N[C@H](C(=O)NCC(=O)N[C@@H](C)C(=O)N2CCC[C@H]2C(N)=O)C(C)C)[C@@H](C)CC)[C@@H](C)O)NC(=O)[C@H](Cc2c[nH]cn2)NC(=O)[C@H](Cc2ccccc2)NC(=O)[C@H](CCCCN)NC1=O)[C@@H](C)O)[C@@H](C)O (H-CGNLSTC[Nle]LGTFTQDFDKFH[Orn]YPQTAIGVGAP-NH2; lactam 17-21)
–	173	CC[C@H](C)[C@H](NC(=O)[C@H](C)NC(=O)[C@@H](NC(=O)[C@H](CCC(N)=O)NC(=O)[C@@H]1CCCN1C(=O)[C@H](Cc1ccccc1)NC(=O)[C@@H]1CCCNC(=O)C[C@H](NC(=O)[C@H](Cc2ccccc2)NC(=O)[C@H](CC(=O)O)NC(=O)[C@H](CCC(N)=O)NC(=O)[C@@H](NC(=O)[C@H](Cc2ccc(O)cc2)NC(=O)[C@@H](NC(=O)CNC(=O)[C@H](CC(C)C)NC(=O)[C@H](CCSC)NC(=O)[C@H](CS)NC(=O)[C@@H](NC(=O)[C@H](CO)NC(=O)[C@H](CC(C)C)NC(=O)[C@H](CC(N)=O)NC(=O)CNC(=O)[C@@H](N)CS)[C@@H](C)O)[C@@H](C)O)[C@@H](C)O)C(=O)N[C@@H](CCCCN)C(=O)N[C@@H](Cc2ccccc2)C(=O)N[C@@H](Cc2c[nH]cn2)C(=O)N1)[C@@H](C)O)C(=O)NCC(=O)N[C@H](C(=O)NCC(=O)N[C@@H](C)C(=O)N1CCC[C@H]1C(N)=O)C(C)C (H-CGNLSTCMLGTYTQDFDKFH[Orn]FPQTAIGVGAP-NH2; lactam 17-21)

SMILES	Ki (Calcitonin receptor [1]) [nM]	IC50 (Calcitonin receptor [2]) [nM]
CC[C@H](C)[C@H](NC(=O)[C@H](C)NC(=O)[C@@H](NC(=O)[C@H](CCC(N)=O)NC(=O)[C@@H]1CCCN1C(=O)[C@H](Cc1ccccc1)NC(=O)[C@@H](NC(=O)[C@H](Cc1c[nH]cn1)NC(=O)[C@H](Cc1ccccc1)NC(=O)[C@H](CCCCN)NC(=O)[C@H](CC(N)=O)NC(=O)[C@H](Cc1ccccc1)NC(=O)[C@H](CC(=O)O)NC(=O)[C@H](CCC(N)=O)NC(=O)[C@@H](NC(=O)[C@H](Cc1ccc(O)cc1)NC(=O)[C@@H](NC(=O)CNC(=O)[C@H](CC(C)C)NC(=O)[C@H](CCSC)NC(=O)[C@@H]1CSSC[C@H](N)C(=O)NCC(=O)N[C@@H](CC(N)=O)C(=O)N[C@@H](CC(C)C)C(=O)N[C@@H](CO)C(=O)N[C@@H]([C@@H](C)O)C(=O)N1)[C@@H](C)O)[C@@H](C)O)[C@@H](C)O)[C@@H](C)O)C(=O)NCC(=O)N[C@H](C(=O)NCC(=O)N[C@@H](C)C(=O)N1CCC[C@H]1C(N)=O)C(C)C	–	2450
